Measured values: ChEMBL document CHEMBL3526077, “Prediction of human metabolism of FK3453 by aldehyde oxidase using chimeric mice transplanted with human or rat hepatocytes” (Drug Metab Dispos, 2012)

Legend:
[1] = Half life in chimeric mouse transplanted with rat hepatocytes at 3 mg/kg, iv; type: ADME, organism-based, Hepatocyte; set-up: dose 3 mg/kg, route intravenous
In short: (§1)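 Single 3 mg/kg intravenous dose in 10% DMSO, 10% PEG400 with equimolar HCl in saline to h-PXB or r-PXB mice (n=3~4). Orbital-vein plasma collected over 0–6 hr and measured by LC/MS/MS. Non-compartmental analysis; AUC by trapezoidal rule extrapolated to infinity; CLt = Dose/AUCiv.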

[2] = Cmax in chimeric mouse transplanted with human hepatocytes at 3 mg/kg, po; type: ADME, organism-based, Hepatocyte; set-up: dose 3 mg/kg, route oral
In short: (§2)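 Single 3 mg/kg oral dose of compound in 50% PEG400 with equimolar HCl in saline to h-PXB or r-PXB mice (n=3~4). Orbital-vein blood (heparinized) taken over 0–6 hr; plasma stored at -30°C and assayed by LC/MS/MS. Non-compartmental analysis: Cmax from observed values, AUC by trapezoidal rule extrapolated to infinity, CLoral = Dose/AUCpo.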

[3] = Clearance in chimeric mouse transplanted with rat hepatocytes at 3 mg/kg, po; type: ADME, organism-based, Hepatocyte; set-up: dose 3 mg/kg, route oral; in short: as §2
[4] = Cmax in chimeric mouse transplanted with rat hepatocytes at 3 mg/kg, po; type: ADME, organism-based, Hepatocyte; set-up: dose 3 mg/kg, route oral; in short: as §2
[5] = AUC in chimeric mouse transplanted with human hepatocytes at 3 mg/kg, po; type: ADME, organism-based, Hepatocyte; set-up: dose 3 mg/kg, route oral; in short: as §2
[6] = Oral bioavailability in rat at 3.2 mg/kg; type: ADME, organism-based; details: in vivo
aldehyde oxidase [7] = biological target: T1, aldehyde oxidase (Homo sapiens, UniProt Q06278); assay: Activity of aldehyde oxidase in hepatocytes isolated from chimeric mouse transplanted with human hepatocytes assessed as enzyme-mediated drug metabolism measured as compound remaining at 10 uM after 2 hrs by LC/MS/MS analysis; type: ADME, cell-based, Hepatocyte; details: read-out: Stability
T1 sequence (Q06278 whole entry): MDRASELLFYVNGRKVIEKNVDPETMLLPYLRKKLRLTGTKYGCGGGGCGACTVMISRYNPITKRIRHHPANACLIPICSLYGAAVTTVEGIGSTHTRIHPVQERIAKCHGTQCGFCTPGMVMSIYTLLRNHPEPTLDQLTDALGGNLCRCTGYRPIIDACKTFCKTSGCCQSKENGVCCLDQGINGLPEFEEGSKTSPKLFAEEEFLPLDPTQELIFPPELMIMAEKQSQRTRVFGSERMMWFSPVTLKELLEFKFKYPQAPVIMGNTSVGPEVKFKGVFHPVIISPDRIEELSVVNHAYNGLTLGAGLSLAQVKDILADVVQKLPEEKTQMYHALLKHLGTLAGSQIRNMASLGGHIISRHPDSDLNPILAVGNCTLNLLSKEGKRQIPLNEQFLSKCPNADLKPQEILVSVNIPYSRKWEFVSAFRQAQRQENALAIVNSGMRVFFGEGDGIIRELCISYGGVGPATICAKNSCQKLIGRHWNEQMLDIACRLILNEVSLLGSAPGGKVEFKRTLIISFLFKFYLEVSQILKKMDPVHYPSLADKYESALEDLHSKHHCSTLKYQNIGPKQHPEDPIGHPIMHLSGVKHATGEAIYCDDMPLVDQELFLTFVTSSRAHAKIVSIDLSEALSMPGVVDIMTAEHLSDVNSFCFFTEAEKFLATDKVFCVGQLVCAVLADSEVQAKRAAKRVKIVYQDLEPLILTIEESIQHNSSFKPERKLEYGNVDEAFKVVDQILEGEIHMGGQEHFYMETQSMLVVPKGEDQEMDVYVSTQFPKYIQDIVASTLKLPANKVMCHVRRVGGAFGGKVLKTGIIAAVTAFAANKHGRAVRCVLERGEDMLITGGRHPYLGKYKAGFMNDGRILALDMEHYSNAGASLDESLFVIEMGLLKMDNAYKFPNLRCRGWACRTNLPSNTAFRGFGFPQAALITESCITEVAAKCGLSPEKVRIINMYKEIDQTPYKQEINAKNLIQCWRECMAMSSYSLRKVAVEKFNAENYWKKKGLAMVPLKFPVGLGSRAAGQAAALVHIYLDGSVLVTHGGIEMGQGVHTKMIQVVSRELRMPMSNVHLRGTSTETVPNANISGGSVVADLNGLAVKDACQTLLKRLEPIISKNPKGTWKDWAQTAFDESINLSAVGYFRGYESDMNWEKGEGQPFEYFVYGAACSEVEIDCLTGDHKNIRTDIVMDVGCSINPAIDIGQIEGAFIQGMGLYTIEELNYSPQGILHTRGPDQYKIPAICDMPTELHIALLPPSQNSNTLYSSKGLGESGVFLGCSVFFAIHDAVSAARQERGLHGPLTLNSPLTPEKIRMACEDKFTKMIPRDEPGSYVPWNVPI
In short: (§3)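 Fresh hepatocytes from h-PXB mice (mouse cells removed with 66Z rat IgG and anti-rat IgG magnetic beads) or r-PXB mice, 1×10^6 cells/mL in serum-free Krebs-Henseleit buffer. Incubated with 10 μM compound (0.5% acetonitrile) at 37°C under 5% CO₂/95% O₂ with shaking, sampled 0–2 hr. Quenched with acetonitrile, analysed by LC/MS/MS, n=3. CLint derived from first-order depletion rate constant.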

[8] = Total clearance in chimeric mouse transplanted with human hepatocytes at 3 mg/kg, iv; type: ADME, organism-based, Hepatocyte; set-up: dose 3 mg/kg, route intravenous; in short: as §1
Mus musculus = assay: Drug metabolism in plasma of chimeric mouse transplanted with human hepatocytes at 3 mg/kg, iv as single dose; type: ADME, organism-based, Hepatocyte; set-up: dose 3 mg/kg, route intravenous
In short: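 Pooled plasma from h-PXB or r-PXB mice after a 3 mg/kg i.v. dose was mixed with an equal volume of acetonitrile and centrifuged. Metabolites were profiled by C18 UPLC with ammonium formate/acetonitrile gradient, UV 254 nm, and Orbitrap MS/MS. Scored as detected or not detected.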

[9] = Oral bioavailability in chimeric mouse transplanted with human hepatocytes at 3 mg/kg; type: ADME, organism-based, Hepatocyte
[10] = Half life in chimeric mouse transplanted with human hepatocytes at 3 mg/kg, iv; type: ADME, organism-based, Hepatocyte; set-up: dose 3 mg/kg, route intravenous; in short: as §1
[11] = Drug excretion in urine of chimeric mouse transplanted with rat hepatocytes at 3 mg/kg, iv as single dose; type: ADME, organism-based, Hepatocyte; set-up: dose 3 mg/kg, route intravenous; details: read-out: Drug excretion
In short: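 After a 3 mg/kg i.v. dose, pooled urine and feces were collected from metabolic cages over 0–24 hr (n=3). Samples were homogenized in 10 volumes of water, mixed with acetonitrile and analysed by UPLC (UV 254 nm) and LC/MS/MS. Excretion expressed as % of dose.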

[12] = Half life in rat at 3 mg/kg, iv; type: ADME, organism-based; set-up: dose 3 mg/kg, route intravenous; details: in vivo
[13] = AUC in rat at 3.2 mg/kg, po; type: ADME, organism-based; set-up: dose 3.2 mg/kg, route oral; details: plasma
[14] = Plasma protein binding in chimeric mouse transplanted with human hepatocytes by equilibrium dialysis method; type: ADME, cell-free, Hepatocyte; details: read-out: PPB (converted)
In short: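 Compound at 1 µg/mL incubated in plasma of h-PXB or r-PXB mice; bound fraction determined by equilibrium dialysis.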

[15] = AUC in human at 10 mg, po; type: ADME, organism-based; details: plasma
aldehyde oxidase [16] = biological target: T2, aldehyde oxidase (Rattus norvegicus, UniProt Q9Z0U5); assay: Activity of aldehyde oxidase in hepatocytes isolated from chimeric mouse transplanted with rat hepatocytes assessed as enzyme-mediated drug metabolism measured as compound remaining at 10 uM after 2 hrs by LC/MS/MS analysis; type: ADME, cell-based, Hepatocyte; details: read-out: Stability; in short: as §3
T2 sequence (Q9Z0U5 whole entry): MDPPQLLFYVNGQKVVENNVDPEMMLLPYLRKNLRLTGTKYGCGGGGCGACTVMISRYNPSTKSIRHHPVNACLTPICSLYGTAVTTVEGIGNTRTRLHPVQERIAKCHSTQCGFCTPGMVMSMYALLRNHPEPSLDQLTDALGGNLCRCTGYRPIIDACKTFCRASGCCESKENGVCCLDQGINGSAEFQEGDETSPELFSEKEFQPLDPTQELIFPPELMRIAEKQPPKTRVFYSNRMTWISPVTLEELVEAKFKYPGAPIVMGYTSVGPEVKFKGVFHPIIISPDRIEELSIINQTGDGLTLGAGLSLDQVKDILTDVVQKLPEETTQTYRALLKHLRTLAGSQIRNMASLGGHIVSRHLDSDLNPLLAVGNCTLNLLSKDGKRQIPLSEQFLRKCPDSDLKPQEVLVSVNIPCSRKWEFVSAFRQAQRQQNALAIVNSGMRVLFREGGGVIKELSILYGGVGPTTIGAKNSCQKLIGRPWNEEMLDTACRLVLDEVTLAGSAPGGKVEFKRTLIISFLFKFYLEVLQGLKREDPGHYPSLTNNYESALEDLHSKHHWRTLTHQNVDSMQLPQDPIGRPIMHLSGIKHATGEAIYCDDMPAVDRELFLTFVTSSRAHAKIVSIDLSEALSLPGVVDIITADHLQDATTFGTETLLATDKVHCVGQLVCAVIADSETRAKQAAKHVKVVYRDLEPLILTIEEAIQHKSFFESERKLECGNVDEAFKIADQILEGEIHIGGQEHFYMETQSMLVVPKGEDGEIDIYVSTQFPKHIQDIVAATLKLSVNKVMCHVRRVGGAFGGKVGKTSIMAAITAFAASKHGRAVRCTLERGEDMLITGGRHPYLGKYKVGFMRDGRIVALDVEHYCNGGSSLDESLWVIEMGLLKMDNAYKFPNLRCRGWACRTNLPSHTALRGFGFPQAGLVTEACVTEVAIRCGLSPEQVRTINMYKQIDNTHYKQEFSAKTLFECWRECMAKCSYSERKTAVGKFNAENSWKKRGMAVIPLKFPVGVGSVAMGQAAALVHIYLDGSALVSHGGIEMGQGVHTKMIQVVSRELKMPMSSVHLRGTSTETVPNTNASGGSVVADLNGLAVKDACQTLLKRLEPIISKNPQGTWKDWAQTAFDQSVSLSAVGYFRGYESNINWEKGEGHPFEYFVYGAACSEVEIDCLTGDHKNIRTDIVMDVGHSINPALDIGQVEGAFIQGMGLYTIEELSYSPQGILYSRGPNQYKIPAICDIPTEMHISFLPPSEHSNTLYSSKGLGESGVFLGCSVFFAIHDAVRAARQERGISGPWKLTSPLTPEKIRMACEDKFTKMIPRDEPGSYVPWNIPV

[17] = Clearance in rat at 3.2 mg/kg, po; type: ADME, organism-based; set-up: dose 3.2 mg/kg, route oral; details: in vivo

SMILES: CC(C)n1nc(-c2cnc(N)nc2-c2ccccc2)ccc1=O
- half-life [1]: 48 min
- Cmax [2]: 253 ng/mL
- CL/F [3]: 61.6 mL/min/kg
- Cmax [4]: 856 ng/mL
- AUC [5]: 214 ng·h/mL
- bioavailability [6]: 34.6%
- remaining at 2 h, 10 µM (aldehyde oxidase [7]): 27.5%
- clearance [8]: 70.7 mL/min/kg
- Drug metabolism (Mus musculus): metabolite_detected
- bioavailability [9]: 29.4%
- half-life [10]: 42 min
- dose excreted [11]: 0.1%
- half-life [12]: 24 min
- AUC [13]: 1790 ng·h/mL
- fraction unbound [14]: 0.205
- AUC [15]: 2.19 ng·h/mL
- remaining at 2 h, 10 µM (aldehyde oxidase [16]): 58.4%
- CL/F [17]: 29.8 mL/min/kg
